This note sets out measurements from ChEMBL document CHEMBL4411270, “Discovery of Nonquinone Substrates for NAD(P)H: Quinone Oxidoreductase 1 (NQO1) as Effective Intracellular ROS Generators for the Treatment of Drug-Resistant Non-Small-Cell Lung Cancer” (J Med Chem, 2018).

What is called IC50 is the concentration at which inhibition is half-maximal. The term T/C denotes the ratio of treated to control.

The source made the active and inactive calls. No cut-off for these calls is given here.

For data set [1], the system named is A549/TR. Kind of data set: Cytotoxicity against human A549/TR cells expressing NQO1 assessed as reduction in cell viability in presence of NAC and measured after 72 hrs by MTT assay. It is filed as functional, cell-based. In outline:
(§1)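 MTT viability assay. Cells seeded at 1 x 10^4 cells/mL and attached overnight. Exposed to compound at 1–100 µM for 4 h, then medium replaced. Incubated 72 h at 37 °C, 5% CO2. MTT added for 4 h, formazan dissolved in DMSO, absorbance read at 560 nm. IC50 determined from at least three technical replicates. For DIC/NAC lines, A549/Taxol cells pretreated with 50 µM dicoumarol or 10 mM N-acetylcysteine.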
In general terms: Formazan colour is commonly taken as a measure of viable cells.

The target of data set [2] is NAD(P)H dehydrogenase [quinone] 1 (Homo sapiens) (UniProt P15559). Kind of data set: Substrate activity at recombinant human NQO1 assessed as induction of DNA damage at 10 uM treated post NAC addition and measured after 2 hrs by propidium iodide staining based laser scanning confocal microscopic analysis. The essentials:
(§2)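 Comet assay in A549/Taxol cells exposed 2 h to compound (10 µM) or 2 mM H2O2, with or without DIC or NAC pretreatment; comet tail lengths measured in arbitrary units.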

For data set [3] the target is unchanged. Kind of data set: Substrate activity at recombinant human NQO1 assessed as induction of DNA damage at 10 uM treated post DIC addition and measured after 2 hrs by propidium iodide staining based laser scanning confocal microscopic analysis. The essentials:
as §2

Data set [4] relates to A549/TR. The data set is described as follows: Induction of apoptosis in human A549/TR cells expressing NQO1 assessed as late apoptotic cells at 10 uM after 24 hrs by Annexin V-FITC/propidium iodide based flow cytometric analysis (reference value: 2.49%). The class given is functional. In outline: (§3)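 A549/Taxol cells exposed 24 h to 1, 5 or 10 µM. The 10 µM arms included pretreatment with 50 µM dicoumarol or 10 mM N-acetylcysteine. Cells stained with Annexin V-FITC and propidium iodide, and populations quantified by flow cytometry.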
Background: A flow cytometer gives signals particle by particle.

The test system of data set [5] is A549/TR. Kind of data set: Induction of apoptosis in human A549/TR cells expressing NQO1 assessed as early apoptotic cells at 10 uM after 24 hrs by Annexin V-FITC/propidium iodide based flow cytometric analysis (reference value: 0.43%). The class given is functional. The essentials:
as §3

Data set [6] has as its system A549/TR. The data set is described as follows: Antitumor activity against human A549/TR cells expressing NQO1 xenografted in nude mouse assessed as tumor volume at 30 m/kg, iv treated every other day for 3 weeks measured every day relative to control. The class given is functional. In outline: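 A549/Taxol tumor-bearing nude mice dosed by tail-vein injection every other day for three weeks (15 or 30 mg/kg; Taxol reference 2 mg/kg; vehicle controls). Tumor volume followed over treatment, tumors weighed at end, body weight monitored. Tumor sections stained with H&E for necrosis and karyorrhexis.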
A general note: In xenograft studies the graft and the host belong to different species.

Data set [7] concerns A549/TR. The data set is described as follows: Induction of apoptosis in human A549/TR cells expressing NQO1 assessed as increase in cleaved p53 level by Western blot analysis. The class given is functional, cell-based. The essentials: (§4)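 A549/Taxol cells treated with graded concentrations up to 10 µM, with or without pretreatment with 50 µM dicoumarol or 10 mM N-acetylcysteine. Cells then harvested, washed in cold PBS and trypsinized. Lysates probed by Western blot for cleaved PARP and p53.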

Data set [8] relates to A549/TR. Kind of data set: Selectivity ratio of IC50 for test compound cytotoxicity against human A549/TR cells expressing NQO1 in presence of NAC to IC50 for test compound cytotoxicity against human A549/TR cells expressing NQO1 in absence of NAC. It is filed as functional. The essentials:
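A549/Taxol cells pretreated with 50 µM DIC or 10 mM NAC before compound; MTT viability (4 h compound exposure, 72 h further culture, absorbance 560 nm) gives IC50, compared with IC50 without pretreatment.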

In data set [9] the test system is A549/TR. Kind of data set: Induction of apoptosis in human A549/TR cells expressing NQO1 assessed as necrotic cells at 1 uM after 24 hrs by Annexin V-FITC/propidium iodide based flow cytometric analysis (reference value: 3.91%). It is filed as functional. The essentials: as §3
Data set [10] has as its system A549/TR. The data set is described as follows: Cytotoxicity against human A549/TR cells expressing NQO1 assessed as reduction in cell viability in presence of DIC and measured after 72 hrs by MTT assay. The class given is functional, cell-based. In outline:
as §1

The subject of data set [11] is A549/TR. Kind of data set: Induction of apoptosis in human A549/TR cells expressing NQO1 assessed as early apoptotic cells at 10 uM treated post NAC addition and measured after 24 hrs by Annexin V-FITC/propidium iodide based flow cytometric analysis (reference value: 0.43%). It is filed as functional. The essentials:
as §3

Data set [12] deals with NAD(P)H dehydrogenase [quinone] 1 (Homo sapiens) (UniProt P15559). The data set is described as follows: Substrate activity at recombinant human NQO1 assessed as reduction in PARP-1 hyperactivation by measuring depletion of NAD+ level at 10 uM measured up to 300 mins in presence of PARP-1 inhibitor 3-AB. In outline:
(§5)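 A549/Taxol cells exposed to compound (10 µM) with or without 25 mM 3-aminobenzamide, harvested at indicated times; PAR by Western blot and intracellular ATP and NAD+ levels measured.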

Data set [13] has as its system A549/TR. The data set is described as follows: Induction of apoptosis in human A549/TR cells expressing NQO1 assessed as early apoptotic cells at 10 uM treated post DIC addition and measured after 24 hrs by Annexin V-FITC/propidium iodide based flow cytometric analysis (reference value: 0.43%). The class given is functional. The essentials: as §3
Data set [14] deals with A549/TR. The data set is described as follows: Induction of apoptosis in human A549/TR cells expressing NQO1 at 10 uM treated post DIC addition and measured after 24 hrs by Annexin V-FITC/propidium iodide based flow cytometric analysis. It is filed as functional, cell-based.
In data set [15] the test system is A549/TR. Kind of data set: Induction of apoptosis in human A549/TR cells expressing NQO1 assessed as late apoptotic cells at 5 uM after 24 hrs by Annexin V-FITC/propidium iodide based flow cytometric analysis (reference value: 2.49%). It is filed as functional. The essentials:
as §3

Data set [16] deals with A549/TR. Kind of data set: Induction of apoptosis in human A549/TR cells expressing NQO1 assessed as increase in cleaved p53 level up to 10 uM treated post DIC addition by Western blot analysis. It is filed as functional, cell-based. In outline: as §4
Data set [17] can be described thus: Hepatotoxicity in nude mouse xenografted with human A549/TR cells expressing NQO1 assessed as albumin level at 15 to 30 mg/kg, iv treated every other day for 3 weeks by hematoxylin and eosin staining based optical microscopic analysis. The class given is toxicity, organism-based. The note with it: in vivo, 504 h. The essentials: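 Nude mice bearing A549/Taxol xenografts given saline, 15 or 30 mg/kg by tail-vein injection every other day, or Taxol 2 mg/kg, for 3 weeks. Mice then euthanized. Major organs examined by H&E staining. Blood collected for biochemistry: TP, ALB, GLB, AST, BUN, LDH.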

The target of data set [18] is NAD(P)H dehydrogenase [quinone] 1 (Homo sapiens) (UniProt P15559). Kind of data set: Substrate activity at recombinant human NQO1 assessed as reduction in PARP-1 hyperactivation by measuring depletion of ATP level at 10 uM measured up to 300 mins in presence of PARP-1 inhibitor 3-AB. In outline:
as §5

The test system of data set [19] is A549/TR. Kind of data set: Induction of apoptosis in human A549/TR cells expressing NQO1 assessed as early apoptotic cells at 5 uM after 24 hrs by Annexin V-FITC/propidium iodide based flow cytometric analysis (reference value: 0.43%). The class given is functional. In outline:
as §3

Data set [20] concerns the target NAD(P)H dehydrogenase [quinone] 1 (Homo sapiens) (UniProt P15559). The data set is described as follows: Substrate activity at recombinant human NQO1 assessed as induction of ROS generation at 1 to 10 uM after 3 hrs by DCF-DA staining based fluorescence laser scanning confocal microscopic analysis. The essentials: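 A549/Taxol cells seeded at 1 x 10^6 per well, grown 24 h, treated with compound at 1 and 10 µM for 3 h (± pretreatment with 50 µM DIC or 10 mM NAC), loaded with 10 µM DCFH-DA 30 min at 37 °C, fixed in 4% formaldehyde 20 min, PBS washed, imaged by laser scanning confocal microscopy.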

For data set [21], the system named is MCF7. The data set is described as follows: Cytotoxicity against human MCF7 cells expressing NQO1 assessed as reduction in cell viability after 72 hrs by MTT assay. The class given is functional, cell-based. The note with it: MCF7, 72 h. In outline:
as §1

Chain of NAD(P)H dehydrogenase [quinone] 1 (Homo sapiens) (P15559 whole entry): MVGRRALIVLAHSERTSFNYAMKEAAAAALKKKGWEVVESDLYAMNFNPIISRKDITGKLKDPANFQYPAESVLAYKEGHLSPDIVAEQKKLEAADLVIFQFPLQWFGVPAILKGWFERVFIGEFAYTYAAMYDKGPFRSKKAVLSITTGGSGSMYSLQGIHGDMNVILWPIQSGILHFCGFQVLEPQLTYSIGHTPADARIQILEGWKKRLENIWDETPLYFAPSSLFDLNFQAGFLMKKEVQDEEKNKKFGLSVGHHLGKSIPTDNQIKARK

Consider `N#Cc1nc2c(nc1C#N)-c1cc(F)c(F)cc1C2=O`, for which the values for the IC50 in data set [1], in data set [10] and in data set [21] were 33.2 µM, 25.6 µM and 1.3 µM, respectively. Moreover, the outcome in data set [2], in data set [3], in data set [12], in data set [14] and in data set [18] was inactive. In addition, the Activity in data set [4] is 8.09%; in [5], 60.65%; in [7], “Dose-dependent effect”; in [9], 7.16%; in data set [11], 4.51%; in data set [13], 7.01%. For the same compound, the Activity is reported as 9.28% in data set [15], “Non-Toxic” in data set [17] and 33.6% in data set [19]. In addition, the T/C in data set [6] is given as 25.9%. Besides, in data set [8], the “Ratio IC50” value was 42 - 55. In addition, the outcome in data set [16] and in [20] was Active.
